From publication PMC11349029 (Science translational medicine, 2016)
Residues, ends and D or L forms follow the SMILES beside them. No end group written: not given here. *: point of attachment. Cbz = O=C(OCc1ccccc1)*

Experiments:
[1] = system: p21^Cip1; assay: p21Cip1 expression in cells; type: cell-based; conditions: fig. S13, A to D
[2] = system: CDK2/p21^Cip1; assay: Binding of CDK2 to p21Cip1 in SBMA cells; type: cell-based; conditions: fig. S13E
[3] = system: AR55Q (polyQ-AR); assay: Western blotting of upper AR isoform in HEK293T cells; type: cell-based, human; conditions: for accumulation of the upper AR isoform (p21Cip1 experiments) / effect on upper AR isoform upon overexpression of wtCDK2: HEK293T AR55Q; for accumulation of the upper AR isoform (p21Cip1 experiments): 5 or 100 nM OA, 10 μM forskolin, 100 nM PACAP, 24 hours; for effect on upper AR isoform upon overexpression of wtCDK2: 10 μM forskolin or 100 nM PACAP; for mobility of S96A and S96D phosphomutants: HEK293T, AR55Q-S96A, AR55Q-S96D, 100 nM PACAP (5 hours), SDS-PAGE, n = 4
[4] = system: AR55Q (polyQ-AR); assay: PolyQ-AR accumulation and turnover in HEK293T cells; type: cell-based, human
Procedure, shortened: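 AR55Q was expressed in HEK293T cells (DMEM, 10% heat-inactivated FBS, 2 mM L-glutamine, 37°C, 5% CO2) by polyethylenimine transfection the day after plating. For turnover, cells got cycloheximide 10 μg/ml plus 10 μM forskolin; separately, empty vector or wtPKA plus 10 μM MG132 for 5 h. AR was immunoblotted after 7% SDS-PAGE against a β-tubulin loading control.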

[5] = system: polyQ-AR; assay: Atomic force microscopy of polyQ-AR oligomers; type: cell-based; conditions: Sf9 insect cells; 10 nM DHT and 10 μM forskolin, 24 hours; n = 15 to 25
[6] = system: polyQ-AR; assay: PolyQ-AR aggregation in HEK293T cells; type: cell-based, human; conditions: high–molecular weight species in stacking gel, SDS-PAGE; fig. S18
[7] = system: SBMA MN-1 cells; assay: Caspase 3 assay in MN-1 cells; type: cell-based, mouse; conditions: SBMA MN-1 cells (AR65Q), 48 hours
[8] = system: AR100Q (polyQ-AR); assay: Western blotting of upper AR isoform in primary cortical neurons; type: cell-based, rat primary cortical neurons; conditions: 10 μM forskolin (5 hours); n = 4
Procedure, shortened: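 Cortical neurons came from embryonic day 18 Sprague-Dawley rats, dissociated with papain/DNase/cysteine and plated at 40,000 cells/cm² on poly-L-lysine in Neurobasal/B-27/GlutaMAX. At 6–7 DIV they were transduced with lentivirus (MOI 10) expressing AR24Q or AR100Q plus EGFP. Neurons were treated with 10 μM forskolin for 5 h, and AR upper and lower isoforms were immunoblotted with loading controls; n = 4.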

[9] = system: AR55Q phosphorylated at Ser^96; assay: Western blotting of Ser96-phosphorylated AR in HEK293T cells; type: cell-based, human; conditions: 10 μM forskolin or 100 nM PACAP, 5 hours, n = 5 to 10
Procedure, shortened: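 HEK293T cells expressing AR55Q or AR55Q-S96A were treated with 10 μM forskolin or 100 nM PACAP for 5 hours. Lysates were run on 7% SDS-PAGE and blotted to nitrocellulose. Blots were probed with antibodies to Ser96-phosphorylated and total AR and detected by chemiluminescence or infrared imaging. n = 9 to 10 and 5 independent experiments.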

[10] = system: AR100Q (polyQ-AR); assay: Western blotting of upper AR isoform in MN-1 cells; type: cell-based, mouse motor neuron–derived MN-1 cells; conditions: 10 μM forskolin (5 hours); n = 3
[11] = system: AR112Q (polyQ-AR); assay: PolyQ-AR aggregation in PC12 cells; type: cell-based, rat PC12 cells; conditions: doxycycline 10 μg/ml, 10 nM DHT, 10 μM forskolin, 24 hours, n = 3
[12] = system: PAC1 receptor; conditions: cited from earlier work
[13] = system: AC/PKA pathway; conditions: cited from earlier work
[14] = system: animal models of AD, PD and HD; conditions: cited from earlier work
[15] = system: healthy male subjects; conditions: cited from earlier work
[16] = system: AR; conditions: cited from earlier work
[17] = cited from earlier work
[18] = cited from earlier work; remark: listed apart in the source
[19] = system: cAMP (EPAC biosensor), SBMA MN-1 cells; assay: BRET cAMP biosensor assay in MN-1 cells; type: cell-based, mouse; conditions: SBMA MN-1 cells (AR65Q); different concentrations of PACAP, 20 min; n = 4
Procedure, shortened: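 MN-1 cells were transfected with an EPAC cAMP BRET biosensor (Renilla luciferase N-terminal, YFP C-terminal) 24 h after seeding. After another 24 h they were replated at 80,000 cells/well in phenol red–free MEM with 2% FBS, 10 mM Hepes and 2 mM glutamine, with or without 10 nM DHT for 24 h. Wells were read in PBS (Ca/Mg, 0.003% ascorbic acid) with 5 μM coelenterazine h for about 20 min after agonist; cAMP binding lowers the signal.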

[20] = system: cAMP; assay: cAMP levels in vivo; parameters: species or system mouse; conditions: fig. S21; intranasal
[21] = system: SBMA MN-1 cells; assay: Trypan blue assay in MN-1 cells; type: cell-based, mouse; conditions: MN-1 cells expressing AR100Q, 100 nM PACAP, 96 hours, n = 8
Procedure, shortened: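 MN-1 cells stably expressing AR100Q were grown in DMEM with 10% FBS, 2 mM L-glutamine and gentamicin 0.05 mg/ml at 37°C, 5% CO2. Cells were given DHT plus vehicle or 100 nM PACAP for 96 hours.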

For C=C1[C@@H](O)[C@@H]2O[C@]3(CC[C@H](/C=C/[C@@H](C)[C@@H]4CC(C)=C[C@@]5(O[C@H](C[C@@](C)(O)C(=O)O)CC[C@H]5O)O4)O3)CC[C@H]2O[C@@H]1[C@@H](O)C[C@H](C)[C@H]1O[C@@]2(CCCCO2)CC[C@H]1C [Okadaic acid], the “expression of p21Cip1” value [1] was “induced the expression”, the “binding of CDK2 to p21Cip1” value [2] was “increased the binding” and the “accumulation of the upper AR isoform (p21Cip1 experiments)” value ([3]; n = 3) was “decreased accumulation”.

For C=C[C@@]1(C)CC(=O)[C@]2(O)[C@@]3(C)[C@@H](O)CCC(C)(C)[C@@H]3[C@H](O)[C@H](OC(C)=O)[C@@]2(C)O1 [forskolin], the “reduction of polyQ-AR accumulation” value ([4]; HEK293T AR55Q, 10 μM forskolin, cycloheximide 10 μg/ml, n = 5) was 80%, the AR transcript levels ([4]; fig. S19C) was “without altering” and the “shift from annular to fibrillar oligomers caused by polyQ expansion” value [5] was “reversed”. The “expression of p21Cip1” value [1] was “induced the expression”, the “binding of CDK2 to p21Cip1” value [2] was “increased the binding” and the “polyQ-AR aggregation, HEK293T cells” value [6] was “reduced”. The “caspase 3 activity, forskolin” value ([7]; 10 μM forskolin, n = 6 to 9) was “significant decrease”, the “accumulation of the upper AR isoform (p21Cip1 experiments)” value ([3]; n = 3) was “decreased accumulation” and the “effect on upper AR isoform upon overexpression of wtCDK2” value ([3]; 5 hours, n = 3) was “blocked”. The “accumulation of the upper isoform of polyQ-AR” value ([3]; HEK293T expressing AR55Q, 10 nM DHT and 10 μM forskolin, 5 hours, n = 3) was “decreased the accumulation”, the “mobility of S96A and S96D phosphomutants” value [3] was “not affected” and the “upper-isoform accumulation of polyQ-AR, primary rat cortical neurons” value [8] was “decreased”. For the same compound, the “amount of polyQ-AR phosphorylated at Ser96” value [9] was “significantly reduced”, the “upper-isoform accumulation of polyQ-AR, MN-1 cells” value [10] was “decreased” and the “polyQ-AR aggregation, PC12 cells” value [11] was “reduced”.

In the case of “acetyl–[Ala^15, Ala^20]PACAP1–38–propylamide [Peptide 6]”, the PAC1 receptor agonism [12] is listed as “superagonist”.

In the case of “PACAP38: main PACAP peptide in mammals (137061-48-4, Calbiochem)”, the “stimulation of cAMP production” value ([13]; general statement in discussion, no reference given) is listed as “stimulate cAMP production”, the neuroprotective effects [14] is listed as “strong neuroprotective effects” and the “tolerability, intranasal administration” value [15] is listed as “well tolerated”.

In the case of C[C@]12CCC(=O)C[C@@H]1CC[C@@H]1[C@@H]2CC[C@]2(C)[C@@H](O)CC[C@@H]12 [DHT, dihydrotestosterone], the AR stabilization [16] is given as “stabilizes” and the “accumulation of the upper AR isoform, increase” value [3] is given as “about 1.2 fold”.

In the case of “pituitary adenylyl cyclase activating polypeptide [PACAP]”, the “penetration into target tissues” value [17] is listed as “scarce penetration into target tissues”, the “degradation in the blood” value [18] is listed as “rapidly degraded in the blood” and the metabolic stability [18] is listed as “poor metabolic stability”. For the same compound, the “expression of p21Cip1” value [1] was “induced the expression”, the “binding of CDK2 to p21Cip1” value [2] was “increased the binding” and the “polyQ-AR aggregation, HEK293T cells” value [6] was “reduced”. For the same compound, the “activation of AC” value [13] was “potent activator”, the “caspase 3 activity, PACAP” value ([7]; 100 nM PACAP, n = 3, through activation of PKA) was “significantly reduced” and the “accumulation of the upper AR isoform (p21Cip1 experiments)” value ([3]; n = 3) was “decreased accumulation”. The “effect on upper AR isoform upon overexpression of wtCDK2” value ([3]; 5 hours, n = 3) was “blocked”, the “reduction of the accumulation of the upper isoform of polyQ-AR” value ([3]; HEK293T expressing AR55Q, 10 nM DHT and 100 nM PACAP, 5 hours, n = 9) was 35% and the “mobility of S96A and S96D phosphomutants” value [3] was “not affected”. The “dose dependence of cAMP release” value [19] was “dose-dependent”, the “amount of polyQ-AR phosphorylated at Ser96” value [9] was “significantly reduced” and the “cAMP production in vivo, PACAP” value [20] was “induces cAMP production in vivo”. The “polyQ-AR aggregation, PC12 cells” value [11] was “reduced” and the cell death [21] was “significantly reduced”.

For CC[C@H](CO)Nc1nc(NCc2ccccc2)c2ncn(C(C)C)c2n1 [Roscovitine, roscovitine], the “accumulation of the upper isoform of polyQ-AR, phosphatase/kinase inhibitors” value ([3]; HEK293T expressing AR55Q, fig. S5, S6) was “specifically decreased the accumulation”.

In the case of “vasoactive intestinal peptide (HSDAVFTDNYTRLRKQMAVKKYLNSILN; ends and bridges not checked; UniProt P01282 125-152, looked up) [VIP]”, the “activation of AC” value [13] is listed as “reduced ability to activate AC” and the “accumulation of the upper isoform of polyQ-AR, VIP” value ([3]; fig. S3) is listed as “does not modify”.

In the case of CC(C)C[C@@H](C=O)NC(=O)[C@H](CC(C)C)NC(=O)[C@H](CC(C)C)NC(=O)OCc1ccccc1 [MG132] (Cbz-Leu-Leu-Leu-aldehyde), the “effect of PKA and OA on polyQ-AR” value ([4]; HEK293T AR55Q, 10 μM MG132 (5 hours), n = 3) is reported as “abolished”.
